Screening data as filed in PubChem.
SKKanGAS inh: SKKanGAS growth inhibition. S. pyogenes SKKanGAS, kanamycin growth, BacTiter-Glo, 6 h. inhibition, % at 7.5 µM. actives 1.3% (n = 300,000);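 active means mean replicate score, as percent of positive control median, at least 50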;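 further: strain carries kanamycin resistance gene driven by streptokinase promoter and grows in 40 µg/ml kanamycin; loss of luminescence reflects streptokinase promoter inhibition or plain growth inhibition; 0% = median of DMSO wells and 100% = positive control at its reference dose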
T cruzi repl: T. cruzi replication inhibition; T. cruzi beta-gal in NIH3T3, luminescence, 90 h; inhibition, % (test concentration not listed); actives 1.4% (n = 300,000); AID 1885;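 active means mean inhibition across valid replicates above about 55%, limit read from the data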;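 further: signal also drops with host cell toxicity which is not excluded here; 0% = plate median of DMSO wells and 100% = zero luminescence signal; higher percent means less beta-gal luminescence so fewer parasites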
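Incubation – ≥90 h infection period, 3 h prior cell attachment · System – NIH/3T3 fibroblasts plus reporter T. cruzi · Doses – compound pinned at 50 nL/well, DMSO · Read-out basis – percent inhibition of parasite-derived β-gal signal · Signal – luminescent β-galactosidase signal after 60 min lysis · Also added – 5000 T. cruzi trypomastigotes/well · Medium – Low-serum DMEM with 2% FBS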
Mdm2 MdmX PPI: inhibitors of human Mdm2/MdmX interaction | O15151+Q00987 | SaOS-2 split-luciferase Mdm2/MdmX complementation, luminescence | inhibition, % at 8 µM | actives 3% (n = 330,000);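 active means inhibition of at least 50% at 8 µM in the primary screen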
Target sequence (O15151 whole entry, looked up): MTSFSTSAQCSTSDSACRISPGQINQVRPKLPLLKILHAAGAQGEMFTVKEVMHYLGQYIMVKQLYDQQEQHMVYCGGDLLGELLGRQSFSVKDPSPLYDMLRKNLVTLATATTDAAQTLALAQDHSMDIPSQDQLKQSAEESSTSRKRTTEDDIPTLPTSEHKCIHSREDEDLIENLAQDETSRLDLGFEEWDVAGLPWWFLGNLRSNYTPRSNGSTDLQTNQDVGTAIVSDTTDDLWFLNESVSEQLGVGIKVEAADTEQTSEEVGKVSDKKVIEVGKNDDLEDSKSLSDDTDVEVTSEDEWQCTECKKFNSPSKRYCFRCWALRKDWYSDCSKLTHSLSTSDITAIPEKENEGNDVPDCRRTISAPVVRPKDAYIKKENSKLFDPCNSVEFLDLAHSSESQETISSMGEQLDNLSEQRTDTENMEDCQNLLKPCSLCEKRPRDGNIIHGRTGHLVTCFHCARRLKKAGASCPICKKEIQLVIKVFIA
Target sequence (Q00987 whole entry, looked up): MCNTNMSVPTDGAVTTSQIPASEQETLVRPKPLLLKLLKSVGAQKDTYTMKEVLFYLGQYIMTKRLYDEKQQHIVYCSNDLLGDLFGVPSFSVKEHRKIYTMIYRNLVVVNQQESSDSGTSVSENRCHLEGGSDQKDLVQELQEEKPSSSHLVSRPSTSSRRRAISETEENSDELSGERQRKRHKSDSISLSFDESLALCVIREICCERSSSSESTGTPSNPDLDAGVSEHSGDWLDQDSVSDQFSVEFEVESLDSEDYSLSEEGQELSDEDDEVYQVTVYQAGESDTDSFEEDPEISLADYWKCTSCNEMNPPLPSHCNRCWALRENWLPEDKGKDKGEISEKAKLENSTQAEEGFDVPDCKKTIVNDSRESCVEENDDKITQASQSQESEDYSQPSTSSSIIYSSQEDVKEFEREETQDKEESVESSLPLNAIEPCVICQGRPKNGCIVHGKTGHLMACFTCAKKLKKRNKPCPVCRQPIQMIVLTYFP
CSC inhib: cancer stem cell inhibition | cancer stem cell-like cells viability, luminescence | inhibition, % at 7.5 µM | actives 1.1% (n = 300,000) | AID 2717; in the data active means inhibition above about 75%; tested in HMLE shEcad cells
Beta apoptosis: blocks beta cell apoptosis. actives 0.8% (n = 300,000). protection from apoptosis, % (test concentration not listed). INS-1E cytokine-induced death, ATP luminescence, 48 h; percent of positive-control rescue, neutral wells zero. AID 435005;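 active means Every replicate reaches about 75%, or at least half do and their mean reaches it too, limit read from the data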;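 further: 0% = cytokine-treated negative control wells and 100% = positive control rescue; higher means more ATP so stronger rescue from cytokine killing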
Calb FLC: C. albicans growth modulation with fluconazole. actives 0.57% (n = 300,000). growth inhibition, % (test concentration not listed). C. albicans CaCi-2 (fluconazole-resistant clinical isolate) + fluconazole, Alamar Blue growth, 48 h;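 active means growth inhibition above about 58% in most replicates, limit read from the data, passing the limit was not always enough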;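 further: all wells also contain fluconazole at 8 µg/ml as a sub-toxic cotreatment; 0% = median of DMSO wells and 100% = median of geldanamycin control wells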
Mdm2-MdmX conf: confirmation of human Mdm2/MdmX interaction inhibitors. shares compounds with Mdm2 MdmX PPI. Mdm2-MdmX binding, luminescent assay. inhibition, % at 8 µM. actives 55% (n = 10,000); in the data active means inhibition above about 40%
FLuc counter: inhibits full-length luciferase, flagging false Mdm2/MdmX hits. shares compounds with Mdm2 MdmX PPI. SaOS-2 full-length luciferase counterscreen, luminescence. inhibition, % at 8 µM. actives 77% (n = 6,200);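 active means mean inhibition at 8 µM reaching about 37%, which flags the compound as non-specific, limit read from the data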;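 further: p53-null SaOS-2 cells with luciferase driven by a doxycycline-inducible promoter; compound on cells about two nights before reading with doxycycline added after day one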
Numbers without * were called inactive; ? = inconclusive; / = no result shown; + = active, no number. In the library only some 5.7% were active in any assay of this set; here they are far more common.

SMILES | SKKanGAS inh | T cruzi repl | Mdm2 MdmX PPI | CSC inhib | Beta apoptosis | Calb FLC | Mdm2-MdmX conf | FLuc counter
COC(=O)c1ccc(COc2ccc(/C=N/O)cc2)o1 | -11 | -16 | 21 | / | 0 | -3 | / | /
O=C(O)c1ccc2c(=O)n3cc(C(=O)c4ccccc4O)cc(Cl)c3nc2c1 | 11 | 9 | 16 | 10 | -2 | 3 | / | /
COc1ccc(C(CC(=O)c2ccccc2)CC(=O)c2ccccc2)cc1 | -8 | 13 | 2 | -8 | -3 | 9 | / | /
Cc1ccc(Sc2nnc(Cc3ccccc3)c3ccccc23)cc1 | 17 | 62* | 53* | 31 | -6 | -7 | 24 | /
Oc1ccc(Cl)cc1C1=Nc2ccccc2N=C(c2ccco2)C1 | 6 | -8 | 37 | 29 | / | -1 | / | /
CCCCCCOc1ccc(/C(C)=N/NC2=NCCN2)cc1[N+](=O)[O-] | 7 | 66* | 52* | ? | 57 | ? | 71* | 106*
CCC1CCCCN1S(=O)(=O)c1ccc(C(=O)Nc2nnc(-c3ccccc3Cl)o2)cc1 (stereo not drawn) | 110* | -25 | 63* | / | 13 | 11 | 16 | /
O=C(NC(=S)Nc1cc(-c2nc3ccccc3[nH]2)ccc1Cl)c1ccc2c(c1)OCO2 | 15 | 42 | 101* | 94* | 89* | 2 | 71* | 70*
CCNc1c(NS(=O)(=O)c2ccc([N+](=O)[O-])cc2)c(=O)oc2ccccc12 | 2 | 16 | 16 | 4 | -5 | -13 | / | /
COc1ccccc1/C=C1\SC(=S)N(CC(=O)Nc2nnc(C)s2)C1=O | 14 | 9 | 94* | 96* | 98* | ? | -6 | /
O=C(Nc1cccc(Cl)c1)c1nc[nH]c1C(=O)NCCCCNC(=O)c1[nH]cnc1C(=O)Nc1cccc(Cl)c1 | / | / | 86* | / | 13 | / | -19 | /
CCc1cccc(C)c1NC(=O)C1CC(=O)N(C2CCCC2)C1 (stereo not drawn) | / | / | -35 | 7 | 2 | / | / | /
CCOC(=O)c1oc2nc(CC(C)C)c3c(c2c1N)CCC3 | -2 | 15 | -15 | -5 | 1 | 44 | / | /
CCOC(=O)c1ccc(N=c2sc(C(=O)OC)cc(=O)n2-c2ccc(C(=O)OCC)cc2)cc1 | 2 | 39 | 83* | 69 | 24 | -4 | -6 | /
NC(=O)C1=C[C@@H](c2ccccc2)C[C@@H](OCc2ccc(CO)cc2)O1 | 4 | -10 | -12 | -8 | 1 | -6 | / | /
Cc1cccn2c(=O)c(C=O)c(NCc3ccccc3)nc12 | 7 | -1 | 19 | -13 | -17 | -6 | / | /
Cc1cccc(NCc2cc(Cl)ccc2O)n1 | 2 | 6 | 15 | 6 | / | -3 | / | /
O=C(NNC(=O)c1cccnc1SCc1cccc([N+](=O)[O-])c1)c1ccccn1 | 75* | 65* | 55* | / | / | ? | 79* | 21
O=C(CSCc1ccc(F)cc1)N1CCN(c2ccc(F)cc2)CC1 | -7 | 3 | 4 | 7 | 2 | 19 | / | /
CCOC(=O)c1ccc(NC(=O)c2nc[nH]c2C(=O)NC)cc1 | 7 | -14 | 14 | 19 | -6 | -2 | / | /
NC(=O)N=Nc1c2[nH]c3ccccc3nc-2c2ccccc12 | 72* | 12 | 82* | 58 | 62 | -9 | 52* | 65*
CCc1sc(C(=O)N2CCc3cc(OC)c(OC)cc3C2CC(=O)O)cc1C (stereo not drawn) | / | / | -5 | 4 | 1 | / | / | /
Cc1occc1C(=O)N1CCN(C(c2ccccc2)c2ccccc2)CC1 | -1 | -7 | 22 | 1 | -3 | ? | / | /
Cc1c(C(=O)Nc2ccc(F)cc2)oc2ccc(S(=O)(=O)N3CC(C)CC(C)C3)cc12 (stereo not drawn) | 15 | 26 | 64* | 23 | 53 | 3 | 39 | 69*
O=C(Nc1ccccc1Cc1ccccc1)c1ccccc1NS(=O)(=O)c1ccc(Cl)s1 | 117* | -3 | 93* | + | 47 | ? | 92* | 21
SMILES | SKKanGAS inh | T cruzi repl | Mdm2 MdmX PPI | CSC inhib | Beta apoptosis | Calb FLC | Mdm2-MdmX conf | FLuc counter
C[C@H](CO)N1C[C@H](C)[C@@H](CN(C)C)Oc2c(NS(=O)(=O)c3cn(C)cn3)cccc2C1=O | / | / | -2 | -4 | -6 | / | / | /
C/C(=N\Nc1cc(N2CCOCC2)ncn1)c1cccc([N+](=O)[O-])c1 | -3 | 13 | 60* | / | -24 | -37 | 21 | /
CC(C)c1ccc(S(=O)(=O)c2nnn3c2nc(NCC2CCCO2)c2ccccc23)cc1 (stereo not drawn) | 6 | -13 | 5 | -5 | 9 | 9 | / | /
Cc1cc(/C=N/NC(N)=S)c(C)n1-c1ccc(Cl)cc1 | -2 | 25 | 34 | -1 | -3 | -32 | / | /
CC(Oc1ccc(Br)cc1)C(=O)Nc1ccc(S(=O)(=O)N(C)C2CCN(C)CC2)cc1 (stereo not drawn) | -3 | 56* | 59* | 29 | 22 | 3 | 39 | 76*
Cc1cc(C(=O)CN2C(=O)c3ccccc3S2(=O)=O)c(C)n1C(C)C | / | / | 56* | -6 | -1 | / | 41* | 37*
Cc1csc(NC(=O)Cc2coc3cc(C)c(C(C)C)cc23)n1 | 23 | 8 | 80* | / | 3 | 5 | 69* | 57*
CCCN1CCN(CCCNC(=O)c2ccc3c(Cl)c4c(nc3c2)CCCC4)CC1 | 5 | 18 | 70* | 12 | 12 | 5 | 39 | 55*
O=C(Nc1ncc(S(=O)(=O)c2ccc([N+](=O)[O-])cc2)s1)c1ccc2ccccc2c1 | 14 | 55* | 71* | ? | 26 | -12 | 32 | /
COc1ccc(-c2c(C#N)c(N)nc3c2CCc2ccccc2-3)cc1OC | 20 | -14 | 89* | 53 | 68 | ? | 85* | 50*
CCC[C@H](CN[C@@H](CNC)[C@H](C)CC)NCCc1cc(C(F)(F)F)cc(C(F)(F)F)c1 | 51* | 32 | 97* | 59 | 17 | -37 | 100* | 52*
Cc1ccc(S(=O)(=O)N(C)C)cc1NC(=O)C1CCCCC1 | -1 | 5 | 8 | -1 | -7 | -4 | / | /
COc1ccc(NC(=O)CC2Nc3cc(C)c(C)cc3NC2=O)c([N+](=O)[O-])c1 (stereo not drawn) | 12 | -16 | 88* | 53 | 19 | -7 | 7 | /
O=C(NC1CC1)c1cccc(NC(=O)c2cn3ccccc3n2)c1 | / | / | -25 | -2 | -11 | / | / | /
Cc1occc1C(=O)O/N=C(\N)c1ccc(Cl)cc1 | -2 | 10 | 100* | -6 | / | -1 | 50* | 148*
